Values joined by “and” are separate entries in the source; they are usually repeats but may differ in a detail not shown here. Equal entries are not always repeated.
Columns and labels:
Assay type in all cases: toxicity, cell-based
Fibroblast = assay: Multiplex assay against human fibroblast; settings: number of replicates 2
How it was run: (§1)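 Compound was added to live cells that had been stained at seeding with Hoechst33342, BioTracker Green Microtubule Cytoskeleton Dye, MitoTracker Red and Annexin V Alexa Fluor 680, and imaging followed on a CQ1 microscope at 37°C and 5% CO2. CellPathfinder machine-learning gating divided cells into Hoechst high-intensity objects or normal cells, normal cells into healthy, pyknosed or fragmented nuclei, and pyknosed cells into mitotic or apoptotic. Tubulin, mitochondrial-mass and membrane-permeability phenotypes are per cents of healthy-nucleus cells.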

HEK-293T = assay: Multiplex assay against HEK293T; settings: human, number of replicates 2; how it was run: as §1
U2OS = assay: Multiplex assay against U2OS; settings: human, number of replicates 2; how it was run: as §1
[1] = 12 h, 1 µM, compound concentration 1 uM
[2] = 12 h, 10 µM, compound concentration 10 uM
[3] = 24 h, 1 µM, compound concentration 1 uM
[4] = 24 h, 10 µM, compound concentration 10 uM
[5] = 48 h, 1 µM, compound concentration 1 uM
[6] = 48 h, 10 µM, compound concentration 10 uM

## CS(=O)(=O)c1ccc(C(=O)Nc2cccc(COc3ccc(Br)cc3CN3CC[C@@H](O)C3)c2)c(Cl)c1.O=CO
Fibroblast; [1]
  Population Apoptotic (%): 41% and 38%
  Population Fragmented Nuclei (%): 8%
  Population Healthy Nuclei (%): 61% and 73%
  Population Hoechst High Intensity Objects (%): 0%
  Population Mitotic Cells (%): 58% and 61%
  Population Normal (%): 100%
  Population Pyknosed Nuclei (%): 18%
  Total Cell Count: 146 and 167
Fibroblast; [2]
  Population Apoptotic (%): 50% and 40%
  Population Fragmented Nuclei (%): 18% and 16%
  Population Healthy Nuclei (%): 55% and 61%
  Population Hoechst High Intensity Objects (%): 0%
  Population Mitotic Cells (%): 49% and 59%
  Population Normal (%): 100%
  Population Pyknosed Nuclei (%): 25% and 22%
  Total Cell Count: 224 and 280
Fibroblast; [3]
  Population Apoptotic (%): 60% and 46%
  Population Fragmented Nuclei (%): 14% and 15%
  Population Healthy Nuclei (%): 63% and 67%
  Population Hoechst High Intensity Objects (%): 0%
  Population Mitotic Cells (%): 40% and 53%
  Population Normal (%): 100%
  Population Pyknosed Nuclei (%): 22% and 17%
  Total Cell Count: 156 and 186
Fibroblast; [4]
  Population Apoptotic (%): 72% and 79%
  Population Fragmented Nuclei (%): 28% and 23%
  Population Healthy Nuclei (%): 52% and 63%
  Population Hoechst High Intensity Objects (%): 1% and 0%
  Population Mitotic Cells (%): 27% and 20%
  Population Pyknosed Nuclei (%): 18% and 13%
  Total Cell Count: 262 and 331
Fibroblast; [5]
  Population Apoptotic (%): 71% and 57%
  Population Fragmented Nuclei (%): 18% and 16%
  Population Healthy Nuclei (%): 62% and 67%
  Population Hoechst High Intensity Objects (%): 0%
  Population Mitotic Cells (%): 28% and 42%
  Population Normal (%): 100%
  Population Pyknosed Nuclei (%): 18% and 15%
  Total Cell Count: 154 and 164
Fibroblast; [6]
  Population Apoptotic (%): 84% and 82%
  Population Fragmented Nuclei (%): 32% and 30%
  Population Healthy Nuclei (%): 56% and 58%
  Population Hoechst High Intensity Objects (%): 1% and 0%
  Population Mitotic Cells (%): 15% and 17%
  Population Normal (%): 100%
  Population Pyknosed Nuclei (%): 10%
  Total Cell Count: 300 and 395
HEK-293T; [1]
  Population Apoptotic (%): 57% and 47%
  Population Healthy Nuclei (%): 78% and 79%
  Population Mitotic Cells (%): 42% and 52%
  Total Cell Count: 501 and 560
HEK-293T; [2]
  Population Apoptotic (%): 44% and 57%
  Population Healthy Nuclei (%): 87% and 85%
  Population Mitotic Cells (%): 55% and 42%
  Total Cell Count: 619 and 489
HEK-293T; [3]
  Population Apoptotic (%): 54% and 48%
  Population Healthy Nuclei (%): 84% and 83%
  Population Mitotic Cells (%): 45% and 51%
  Total Cell Count: 735 and 812
HEK-293T; [4]
  Population Apoptotic (%): 50% and 66%
  Population Healthy Nuclei (%): 85% and 84%
  Population Mitotic Cells (%): 50% and 33%
  Total Cell Count: 658 and 521
HEK-293T; [5]
  Population Apoptotic (%): 30% and 25%
  Population Healthy Nuclei (%): 85%
  Population Mitotic Cells (%): 69% and 75%
  Total Cell Count: 1702 and 1674
HEK-293T; [6]
  Population Apoptotic (%): 40% and 59%
  Population Healthy Nuclei (%): 85%
  Population Mitotic Cells (%): 60% and 40%
  Total Cell Count: 998 and 697
U2OS; [1]
  Population Apoptotic (%): 60% and 71%
  Population Healthy Nuclei (%): 80%
  Population Hoechst High Intensity Objects (%): 0%
  Population Mitotic Cells (%): 40% and 28%
  Population Normal (%): 100%
  Population Pyknosed Nuclei (%): 9%
U2OS; [2]
  Population Apoptotic (%): 55% and 54%
  Population Healthy Nuclei (%): 65% and 80%
  Population Hoechst High Intensity Objects (%): 0%
  Population Mitotic Cells (%): 44% and 45%
  Population Normal (%): 100%
  Population Pyknosed Nuclei (%): 20% and 15%
U2OS; [3]
  Population Apoptotic (%): 54% and 59%
  Population Healthy Nuclei (%): 59% and 86%
  Population Hoechst High Intensity Objects (%): 0%
  Population Mitotic Cells (%): 45% and 40%
  Population Normal (%): 100%
U2OS; [4]
  Population Apoptotic (%): 60% and 72%
  Population Healthy Nuclei (%): 59% and 65%
  Population Hoechst High Intensity Objects (%): 0%
  Population Mitotic Cells (%): 40% and 27%
  Population Normal (%): 100%
  Population Pyknosed Nuclei (%): 31%
U2OS; [5]
  Population Apoptotic (%): 60% and 87%
  Population Healthy Nuclei (%): 64% and 82%
  Population Hoechst High Intensity Objects (%): 0%
  Population Normal (%): 100%
  Population Pyknosed Nuclei (%): 15%
U2OS; [6]
  Population Apoptotic (%): 76% and 88%
  Population Healthy Nuclei (%): 47% and 57%
  Population Hoechst High Intensity Objects (%): 0% and 1%
  Population Mitotic Cells (%): 23% and 11%
  Population Normal (%): 100%
  Population Pyknosed Nuclei (%): 33%

— ChEMBL document CHEMBL5303300, “EUbOPEN Chemogenomics Library - Multiplex” (2023)
